# Source: ChEMBL document CHEMBL5678799 (Biochem J, 2009)
# Calls of active or inactive are those of the source. The calls are words filed in the database; no cut-off is given here.
# Tests used:
# [1] = target: T1, Mitogen-activated protein kinase; ERK1/ERK2 (Homo sapiens) (UniProt P27361+P28482); assay: Inhibition of ERK1/2 in serum starved/PMA-stimulated HEK293 cells assessed as reduction in RSK phosphorylation at S227 residues at 200 nM incubated for 30 mins by immunoblot analysis; assay type: cell-based
# T1 sequence (P27361 whole entry, looked up): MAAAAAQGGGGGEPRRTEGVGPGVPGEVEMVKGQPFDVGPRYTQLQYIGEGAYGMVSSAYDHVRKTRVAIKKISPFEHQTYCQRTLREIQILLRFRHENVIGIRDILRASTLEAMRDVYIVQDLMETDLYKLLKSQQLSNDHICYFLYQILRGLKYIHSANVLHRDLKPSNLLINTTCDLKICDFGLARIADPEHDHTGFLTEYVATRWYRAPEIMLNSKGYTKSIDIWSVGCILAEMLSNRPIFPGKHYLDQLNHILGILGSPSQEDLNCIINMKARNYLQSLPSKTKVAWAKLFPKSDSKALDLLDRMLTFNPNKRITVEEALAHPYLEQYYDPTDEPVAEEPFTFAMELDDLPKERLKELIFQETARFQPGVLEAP
# T1 sequence (P28482 whole entry, looked up): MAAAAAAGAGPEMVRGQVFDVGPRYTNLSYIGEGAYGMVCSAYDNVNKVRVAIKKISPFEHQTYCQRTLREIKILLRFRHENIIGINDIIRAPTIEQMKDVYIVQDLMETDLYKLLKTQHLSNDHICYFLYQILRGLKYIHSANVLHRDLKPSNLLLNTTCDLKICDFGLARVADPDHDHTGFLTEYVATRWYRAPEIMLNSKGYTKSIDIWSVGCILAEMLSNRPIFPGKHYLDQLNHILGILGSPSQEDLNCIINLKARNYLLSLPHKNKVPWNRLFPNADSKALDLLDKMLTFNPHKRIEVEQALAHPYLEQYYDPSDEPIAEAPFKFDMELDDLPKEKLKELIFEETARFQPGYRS
# [2] = target: T1, Mitogen-activated protein kinase; ERK1/ERK2 (Homo sapiens); assay: Inhibition of ERK1/2 in serum starved/PMA-stimulated HEK293 cells assessed as reduction in RSK phosphorylation at T573 residues at 200 nM incubated for 30 mins by immunoblot analysis; assay type: cell-based
# [3] = target: T1, Mitogen-activated protein kinase; ERK1/ERK2 (Homo sapiens); assay: Inhibition of ERK1/2 in serum starved/PMA-stimulated HEK293 cells assessed as reduction in RSK phosphorylation at S380 residues at 200 nM incubated for 30 mins by immunoblot analysis; assay type: cell-based
# [4] = target: T1, Mitogen-activated protein kinase; ERK1/ERK2 (Homo sapiens); assay: Inhibition of ERK1/2 in serum starved/PMA-stimulated HEK293 cells assessed as reduction in ERK1/2 phosphorylation at T202/Y204 residues at 200 nM incubated for 30 mins by immunoblot analysis; assay type: cell-based
# [5] = target: T1, Mitogen-activated protein kinase; ERK1/ERK2 (Homo sapiens); assay: Inhibition of ERK1/2 in serum starved/PMA-stimulated HEK293 cells assessed as reduction in RSK activity at 200 nM using crosstide as substrate incubated for 30 mins in presence of [32P]-ATP by liquid-scintillation counting method; assay type: cell-based
# MEF [6] = assay: Induction of cell cycle arrest in mLST8 knockout MEF cells assessed as accumulation at G2 phase at 100 nM incubated for 1 to 3 days by propidium iodide staining based flow cytometric analysis (reference value: 14.1 +/- 0.69%); assay type: toxicity; conditions: mouse, 0.1 µM, time 1-3 day
# MEF [7] = assay: Induction of cell cycle arrest in MEF cells assessed as accumulation at G2 phase at 100 nM incubated for 1 to 3 days by propidium iodide staining based flow cytometric analysis (reference value: 15.4 +/- 2.04%); assay type: toxicity; conditions: mouse, 0.1 µM, time 1-3 day
# MEF [8] = assay: Induction of cell cycle arrest in MEF cells assessed as accumulation at S phase at 100 nM incubated for 1 to 3 days by propidium iodide staining based flow cytometric analysis (reference value: 61.5 +/- 0.78%); assay type: toxicity; conditions: mouse, 0.1 µM, time 1-3 day
# [9] = target: Serine/threonine-protein kinase mTOR (Mus musculus) (UniProt Q9JLN9); conditions: MEF, dose 100.0 nM, time 30.0 min
# [10] = target: Serine/threonine-protein kinase mTOR (Homo sapiens) (UniProt P42345); conditions: HEK293, dose 100.0 nM, time 30.0 min
# [11] = target: Serine/threonine-protein kinase mTOR (Mus musculus) (UniProt Q9JLN9); conditions: MEF, dose 100.0 nM, time 30.0 min; remark: listed apart in the source
# [12] = target: Serine/threonine-protein kinase mTOR (Homo sapiens) (UniProt P42345); conditions: HEK293, dose 100.0 nM, time 30.0 min; remark: listed apart in the source
# [13] = target: Serine/threonine-protein kinase mTOR (Mus musculus) (UniProt Q9JLN9); conditions: MEF, dose 100.0 nM, time 30.0 min; remark: listed apart in the source
# MEF [14] = assay: Induction of cell cycle arrest in MEF cells assessed as accumulation at G1 phase at 100 nM incubated for 1 to 3 days by propidium iodide staining based flow cytometric analysis (reference value: 21.4 +/- 1.7%); assay type: toxicity; conditions: mouse, 0.1 µM, time 1-3 day
# [15] = target: Serine/threonine-protein kinase mTOR (Mus musculus) (UniProt Q9JLN9); conditions: MEF, dose 100.0 nM, time 30.0 min; remark: listed apart in the source
# MEF [16] = assay: Induction of cell cycle arrest in mLST8 knockout MEF cells assessed as accumulation at G1 phase at 100 nM incubated for 1 to 3 days by propidium iodide staining based flow cytometric analysis (reference value: 22.2 +/- 0.59%); assay type: toxicity; conditions: mouse, 0.1 µM, time 1-3 day
# [17] = target: Serine/threonine-protein kinase mTOR (Homo sapiens) (UniProt P42345); conditions: HeLa, dose 100.0 nM, time 30.0 min
# [18] = target: Serine/threonine-protein kinase mTOR (Mus musculus) (UniProt Q9JLN9); conditions: MEF, dose 100.0 nM, time 30.0 min; remark: listed apart in the source
# MEF [19] = assay: Induction of cell cycle arrest in mLST8 knockout MEF cells assessed as accumulation at S phase at 100 nM incubated for 1 to 3 days by propidium iodide staining based flow cytometric analysis (reference value: 59.7 +/- 0.49%); assay type: toxicity; conditions: mouse, 0.1 µM, time 1-3 day
# MEF [20] = assay: Inhibition of PI3K/mTOR in MEF cells assessed as reduction in NDRG1 phosphorylation incubated ay 1 uM for 30 mins by immunoblot analysis; assay type: cell-based; conditions: Mus musculus
# Method in brief: (§1)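 HeLa cells or wild-type/knockout MEFs cultured in 10% serum and treated 30 min with inhibitor. Lysed in Tris lysis buffer and extracts immunoblotted with an antibody to NDRG1 phosphorylated at Thr346/356/366. Three experiments.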
# HeLa = assay: Inhibition of PI3K/mTOR in human HeLa cells assessed as reduction in NDRG1 phosphorylation incubated ay 1 uM for 30 mins by immunoblot analysis; assay type: cell-based; method in brief: as §1
# MEF [21] = assay: Inhibition of PI3K in serum starved sin1 knockout MEF cells assessed as reduction IGF1-stimulated AKT phosphorylation at Thr308 residue at 1 uM incubated for 20 mins by immunoblot analysis; assay type: cell-based; conditions: Mus musculus
# Method in brief: (§2)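 Wild-type, Rictor-, mLST8- or Sin1-knockout MEFs serum-deprived, pretreated 30 min with inhibitor, then stimulated with IGF-1 for 20 min. Lysates immunoblotted for Akt Thr308 phosphorylation. Three independent experiments.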
# MEF [22] = assay: Inhibition of PI3K in serum starved mLST8 knockout MEF cells assessed as reduction IGF1-stimulated AKT phosphorylation at Thr308 residue at 1 uM incubated for 20 mins by immunoblot analysis; assay type: cell-based; conditions: Mus musculus; method in brief: as §2
# MEF [23] = assay: Inhibition of PI3K in serum starved MEF cells assessed as reduction IGF1-stimulated AKT phosphorylation at Thr308 residue at 1 uM incubated for 20 mins by immunoblot analysis; assay type: cell-based; conditions: Mus musculus; method in brief: as §2
# HEK293 [24] = assay: Inhibition of PI3K in IGF1-stimulated HEK293 cells assessed as reduction in IGF1-stimulated PtdIns(3,4,5)P3 production at 2 uM pre incubated for 30 mins followed by IGF1-stimulation for 10 mins; assay type: cell-based; conditions: Homo sapiens
# HEK293 [25] = assay: Inhibition of PI3K in serum starved HEK293 cells expressing GST-tagged-AKT1 S473D mutant assessed as reduction in IGF1-stimulated AKT1 phosphorylation at Thr308 residue at 1 uM incubated for 20 mins by immunoblot analysis; assay type: cell-based; conditions: Homo sapiens
# Method in brief: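 HEK-293 cells transfected with wild-type or S473D GST–Akt1. At 24 h, serum-starved 16 h, pretreated 30 min with inhibitor, then stimulated with IGF-1 for 20 min. Lysates immunoblotted for Thr308 phosphorylation. Three separate experiments.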
# MEF [26] = assay: Inhibition of PI3K in serum starved Rictor knockout MEF cells assessed as reduction IGF1-stimulated AKT phosphorylation at Thr308 residue at 1 uM incubated for 20 mins by immunoblot analysis; assay type: cell-based; conditions: Mus musculus; method in brief: as §2
compound,measurement,setting,value
O=C(NOCC(O)CO)c1ccc(F)c(F)c1Nc1ccc(I)cc1Cl (configuration not stated),inhibition,[1],Active
same,inhibition,[2],Active
same,inhibition,[3],Active
same,inhibition,[4],Active
same,inhibition,[5],Active
CO[C@H]1C[C@@H]2CC[C@@H](C)[C@@](O)(O2)C(=O)C(=O)N2CCCC[C@H]2C(=O)O[C@H]([C@H](C)C[C@@H]2CC[C@@H](O)[C@H](OC)C2)CC(=O)[C@H](C)/C=C(\C)[C@@H](O)[C@@H](OC)C(=O)[C@H](C)C[C@H](C)/C=C/C=C/C=C/1C [SIROLIMUS],Activity,MEF [6],14.4%
same,Activity,MEF [7],11.2%
same,Activity,MEF [8],56.7%
same,inhibition,[9],inactive
same,inhibition,[10],Active
same,inhibition,[11],Active
same,inhibition,[12],Active
same,inhibition,[13],Active
same,Activity,MEF [14],29.8%
same,inhibition,[15],Active
same,Activity,MEF [16],35.8%
same,inhibition,[17],inactive
same,inhibition,[18],Active
same,Activity,MEF [19],46.5%
Oc1cccc(-c2nc(N3CCOCC3)c3oc4ncccc4c3n2)c1,inhibition,MEF [20],Active
same,inhibition,HeLa,Active
same,inhibition,MEF [21],Active
same,inhibition,MEF [22],Active
same,inhibition,MEF [23],Active
same,inhibition,HEK293 [24],Active
same,inhibition,HEK293 [25],Active
same,inhibition,MEF [26],Active
